# ABCG2 inh: human ABCG2 inhibition, ABCB1 as counter-screen. inhibition, % at 6.6 µM. 190,000 compounds, 0.1% hits. IgMXP3 cells, JC-1 efflux, flow cytometry;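 active means inhibition above 80%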;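 further: 0% = DMSO and 100% = nicardipine control wells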
#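 material = IgMXP3 (ABCG2) plus far-red-tagged CCRF-Adr (ABCB1) cells | amount = 3 million cells/mL, equal mix of both lines | also added = JC-1 transporter substrate | dosing = one concentration, 6.6 µM final | schedule = 10 min at 25 °C | measured by = flow cytometric JC-1 green MFI at 530 nm | read-out basis = percent efflux inhibition, scaled nicardipine 100% to DMSO 0%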
# ROMK primary: human ROMK K+ channel modulation, primary screen; P48048; B-score at 10 µM; Tet-inducible ROMK, thallium flux fluorescence; actives lie on both sides; 130,000 compounds, 2% hits;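 active means signal ratio slope over the read window, or its plate-corrected B-score, at least 3 SD from the plate mean, either direction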;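 further: B-score of the F/F0 ratio slope over 7 to 12 s after thallium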
# Target sequence (P48048 whole entry, looked up): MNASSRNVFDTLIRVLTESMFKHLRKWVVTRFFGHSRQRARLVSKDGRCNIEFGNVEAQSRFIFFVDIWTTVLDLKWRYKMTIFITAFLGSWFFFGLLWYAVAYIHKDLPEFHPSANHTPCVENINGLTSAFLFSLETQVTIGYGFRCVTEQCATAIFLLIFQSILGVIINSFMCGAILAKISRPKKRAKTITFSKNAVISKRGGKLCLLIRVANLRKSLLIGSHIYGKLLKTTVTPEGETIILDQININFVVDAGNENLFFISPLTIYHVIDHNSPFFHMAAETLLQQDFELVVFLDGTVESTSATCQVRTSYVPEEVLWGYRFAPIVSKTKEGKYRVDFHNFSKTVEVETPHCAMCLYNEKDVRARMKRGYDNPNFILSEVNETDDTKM
# Insulin prom up: MIN6 insulin promoter up-regulation. 190,000 compounds, 0.3% hits. MIN6 insulin promoter-GFP reporter, high-content imaging; hits give high values. z-score at 5 µM;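 active means z-score above 3 at 5 µM with at least 500 cells counted in the well; inconclusive means wells under 500 cells, flagged as cytotoxic or low count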
# ABCB1 block: human ABCB1 inhibition, ABCG2 as counter-screen; inhibition, % at 6.6 µM; 190,000 compounds, 0.067% hits; CCRF-Adr cells, JC-1 efflux, flow cytometry; P08183; in the data active means inhibition above about 40%;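 further: 0% = vehicle and 100% = reference inhibitor; higher value means more JC-1 retained so stronger ABCB1 efflux block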
# Autophagy mod: autophagy modulation, high-content screen | MEF GFP-LC3 puncta imaging; test concentration mostly 10 µM | calls only at 10 µM (by protocol) | 190,000 compounds, 0.98% hits | AID 463193;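 active means percentage of spot-positive cells more than 3 SD above its plate mean, without a fluorescence outlier flag or 80% toxicity; inconclusive means no clear call, values can overlap the other calls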;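 further: spot-positive cell cutoff set from DMSO-treated cells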
# sdo1 growth: restores growth of sdo1-depleted yeast | S. cerevisiae sdo1-depleted JHY4D growth rescue, OD600 30 h; hits give high values; pdr5 snq2 efflux-pump mutant strain | z-score at 10 µM | 140,000 compounds, 0.21% hits | AID 817;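 active means z-score above 3 at both the 24 hr and the 30 hr optical density reads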;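 further: z-score against mean and SD of all compound wells on the same plate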
# ROMK hit retest: confirmation of human ROMK potassium channel modulators. shares compounds with ROMK primary. ROMK thallium flux, fluorescence ratio; hits give low values. normalized thallium flux (F/F0 slope) at 10 µM. 3,000 compounds, 54% hits. AID 1917;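 active means Flux at 10 µM at least 3 SD below or above vehicle control mean in one or both replicates; inconclusive means no clear call, values can overlap the other calls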
# An asterisk follows results filed as active; i = inactive; ? = inconclusive; . = no result given; + = active, no number. This is a sample that favours compounds with a hit; in the whole collection about 2.3% have one here.
SMILES,ABCG2 inh,ROMK primary,Insulin prom up,ABCB1 block,Autophagy mod,sdo1 growth,ROMK hit retest
O=C(Nc1ccc2ccccc2c1)N1CCN(c2ncccc2C(F)(F)F)CC1,0,-3.9*,0.91,0,i,-0.8,0.062*
COc1ccc(Oc2nc(OC)cc(OC)n2)cc1,1,-0.21,0.99,0,i,.,.
C(=N\Nc1nc(-c2ccccc2)cs1)/c1ccncc1,2,.,0.02,0,i,.,.
CCC(C)(C)n1nnnc1C(c1cc2cc(C)cc(C)c2[nH]c1=O)N1CCCC1 (stereo not drawn),15,.,-0.03,3,i,-0.88,.
CN(CC(=O)Nc1ccncc1)S(=O)(=O)c1ccc(Br)cc1,11,.,-1.2,1,i,-0.12,.
O=c1oc2ccc3ccccc3c2cc1-c1nnc(-c2ccccc2)o1,1,-0.5,.,0,i,-1.2,.
Cc1[nH]c2ccccc2c1N=Nc1ccccc1C(=O)O,-10,0.48,-0.01,-2,i,0.1,.
COc1ccc(OCC(O)Cn2c(=N)n(Cc3ccccc3)c3ccccc32)cc1 (stereo not drawn),0,-7*,-3,1,i,0.02,0.048*
CCOC(=O)CSC1=NC(=O)/C(=C\c2ccc(OC(C)=O)cc2)S1,25,.,.,9,i,-1.1,0.04*
CCCn1c(SCC(=O)N2CCN(c3ccccc3)CC2)nc2ccccc2c1=O,3,-0.026,-0.68,1,i,-1.4,.
O=C(/C=C/c1ccccc1[N+](=O)[O-])c1ccccc1Br,50,-6.1*,0.35,2,i,.,0.049*
Cc1[nH]nc2c1C(C(C)c1ccccc1)C(C#N)=C(N)O2 (stereo not drawn),2,-0.088,-0.35,0,i,.,.
COc1ccc(CN2CCSCC2)cc1C,0,3.3*,0.37,0,i,0.84,0.081
COc1ccc(NC(=O)Cn2nnc(-c3ccccc3NC(=O)c3cccs3)n2)cc1,2,.,-0.34,0,i,0.22,.
COCCCn1c(N)c(-c2nc3ccccc3n2C)c2nc3ccccc3nc21,0,-4.3*,0.41,0,i,-3.3,0.045*
COc1cc(OC)c(NC(=O)/C=C/C(=O)O)cc1Cl,.,.,0.72,.,.,.,.
N#CCc1c(C#N)c(N)nc(N2CCN(Cc3ccc4c(c3)OCO4)CC2)c1C#N,.,-5.6*,-0.35,.,i,-0.3,0.048*
Cc1cnc2ncc3sccc3c2c1,0,-3.6*,0.01,-4,i,-0.19,0.059*
CCOC(=O)C1CCCN(C(=O)c2cn(CC)c(=O)c3cc(OC)c(OC)cc23)C1 (stereo not drawn),3,.,0.26,1,i,1.4,0.073
COc1cc(NC(=O)CN2CCC(C)CC2)c(C)cc1[N+](=O)[O-],22,.,-2.2,2,i,1.2,.
CN(C)CC(O)CN1C(=O)N(CN2C(=O)N(CC(O)CN(C)C)C(=O)C2(C)C)C(C)(C)C1=O (stereo not drawn),5,0.91,-0.43,-1,i,.,.
COc1ccccc1C1=NOC(COc2ccc3c(C)cc(=O)oc3c2)C1 (stereo not drawn),.,3.3*,.,.,.,.,0.082
O=C(Cn1ncc2c3ccccc3n(Cc3ccc(F)cc3)c2c1=O)N1CCN(c2ncccn2)CC1,1,-2.9*,-1,5,i,-1.3,0.067*
O=C(c1cc(N2C(=O)C3C4CCC(C4)C3C2=O)ccc1Cl)N1CCN(c2ccc(F)cc2)CC1 (stereo not drawn),2,-5*,0.11,.,i,0.34,0.061*
CCN(CC)C(=O)CCSc1nnc(-c2ccco2)o1,3,1.3,-0.16,1,i,.,0.073
SMILES,ABCG2 inh,ROMK primary,Insulin prom up,ABCB1 block,Autophagy mod,sdo1 growth,ROMK hit retest
CCOC(=O)C1CCCN(c2ncnc3c2oc2ccccc23)C1 (stereo not drawn),3,.,-2.4,1,i,-0.5,0.054*
Cc1ccc(-c2csc(=Nc3cccnc3)n2CCCn2ccnc2)cc1C,2,-1.1,-3,2,i,-0.48,.
O=C(O)c1ccc(N/N=C/C2=C(N3CCOCC3)C(=C\c3ccccc3)/CC2)cc1,.,.,-0.5,.,.,.,0.045*
CC(=O)Nc1nnc(CCN2CCCCC2)s1,1,.,0.15,0,i,0.42,.
O=C(O)C1CC=CCC1C(=O)NNc1ccccc1 (stereo not drawn),2,0.72,-0.09,1,i,.,.
CC1=NN(c2ccccc2)C(=O)/C1=C/c1cccs1,3,-3.4*,-0.04,1,i,-1.1,0.048*
CC1(C)CC(=O)C=C(NNC(=O)OC(C)(C)C)C1,0,-0.16,0.11,0,i,.,.
CCCCOC(=O)Cn1c2ccc(OC)cc2c2nc3ccccc3nc21,17,-4.2*,0.44,1,+,-0.58,0.056*
CC(=O)N1CCc2ccc(S(=O)(=O)N3CCc4ccccc43)cc21,-1,-0.86,-0.05,0,i,.,.
CC(NC(=O)Nc1ccccc1F)C(C)(C)C (stereo not drawn),16,-0.078,-0.44,1,i,.,.
Cc1cc(C)n(-c2nc3nonc3nc2Nc2cccc(C)c2C)n1,56,-3.9*,0.26,1,i,-0.26,0.053*
Cc1ccc(CNC(=O)C(=O)NCC(c2ccco2)N2CCOCC2)cc1 (stereo not drawn),-3,.,0.31,0,i,0.45,.
Cc1cc(F)ccc1N1CCC(N2CCN(CCC(C)C)C(CCO)C2)CC1 (stereo not drawn),6,-2.8*,-0.3,1,i,.,0.058*
COC(=O)c1ccccc1NC(=O)N1c2ccccc2Sc2ccccc21,.,-0.79,-0.45,.,i,0.01,.
N#CC1=C(N)SC(N)=C(C#N)C1c1ccc([N+](=O)[O-])cc1,-4,1,0.04,-1,i,-0.23,.
CCN(CC)C(=O)CC(c1ccccc1)c1ccco1 (stereo not drawn),3,.,1,1,i,-0.56,0.084
Cc1nn(C)c(Cl)c1C(=O)NCC(=O)NCc1ccccc1,2,-0.0059,0.5,0,i,.,.
Cc1csc2nc3cc(C(N)=O)ccc3c(=O)n12,.,.,.,.,.,.,0.08
O=C(Cn1cc[n+](CC(=O)c2ccc(Cl)cc2Cl)c1)c1ccc(Cl)cc1Cl,.,-3*,-0.05,.,.,.,0.08
COC(=O)COc1ccc(-c2ccccc2)cc1C=O,5,.,.,0,i,.,.
CC(=O)C1=C(c2ccc(Br)cc2)C(=O)c2ccccc2C1=O,2,-4.7*,?,1,i,-1.9,0.052*
O=C(Cn1cnc2cc([N+](=O)[O-])ccc2c1=O)Nc1cccc2ccccc12,.,.,0.1,.,.,.,.
Cc1c(CCOC(=O)CC23CC4CC(CC(C4)C2)C3)sc[n+]1CC(=O)c1ccccc1,2,-6.1*,-2,1,i,.,0.047*
C/C(=N/NC(=O)c1ccc(Cl)s1)c1ccc(NC(=O)COc2ccc(Cl)cc2)cc1,-1,.,-0.64,-1,i,-0.49,.
